From PubChem BioAssay
Shown are actives, neighbours in structure and some others; about 3.5% of the full set was active somewhere.
Efa HMGR inh – inhibitors of E. faecalis class II HMGR, primary screen, biochemical, Enterococcus faecalis; purified E. faecalis HMGR, NADPH absorbance 340 nm kinetic; inhibition, % at 10 µM; HMG-CoA reductase (Enterococcus faecalis, mvaE); AID 1066, 2008; 190,000 compounds, 0.41% hits;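 active means inhibition above a set limit, the median over all tested compounds plus 3 SD, cut at about 9.5% in these data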;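 further: enzyme runs in reverse so mevalonate oxidation gives rising NADPH absorbance; 0% = complete reaction with DMSO and 100% = background rate lacking mevalonate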
b-catenin transl – modulators of beta-catenin nuclear translocation, primary screen, imaging, HeLa cells, immunofluorescence, high-content; nuclear translocation activity, % at 5 µM; 190,000 compounds, 0.3% hits;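 active means nuclear translocation activity above 50% at 5 µM, with a well cell count of 50 or more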;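 further: per-cell ratio of nuclear to cytoplasmic median beta-catenin stain intensity; plate controls were DMSO negative control for no effect and GSK-3 inhibitor IX positive control for full effect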
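Signal – beta-catenin immunofluorescence imaging with DAPI · Test system – human HeLa cell line · Dosing – 5 µM primary single dose, 0.1% DMSO, 0.02–20 µM confirmation series · Measure – % activation, nuclear-to-cytoplasmic median beta-catenin signal ratio per cell · Incubation – 24 h compound exposure at 37°C, 5% CO2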
BB579 growth dn – growth inhibitors of yeast BB579 in restrictive medium, primary screen, yeast lifespan-shortening project, S. cerevisiae; OD615, 48 h; inhibition, % at 10 µM; 140,000 compounds, 0.51% hits; AID 804, 2007;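 active means inhibition above a set limit, 3 SD over the mean compound inhibition, cut at about 44% in these data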
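Test system: DeaD yeast strain BB579 / Buffer or medium: restrictive glucose-based CSMM-D medium / Doses: single 10 µM dose / Schedule: 4 h cell preincubation, 48 h compound exposure, 30 °C humidified / Technique: culture absorbance at 615 nm / Controls: amphotericin B positive control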
RAM network inh – inhibitors of the yeast RAM network, primary screen, dse1pr::URA3 reporter, 5-FOA selection; S. cerevisiae dse1pr::URA3 reporter, 5-FOA growth OD615, 2 d; analog-sensitive cbk1-as2 kinase mutant strain; inhibition, % at 50 µM; 190,000 compounds, 1.8% hits;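 active means inhibition above a set limit, 3 SD over mean compound inhibition, cut at about 8.4% in these data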;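 further: 0% = DMSO-only wells with no growth and 100% = 10 µM 1-NA-PP1 full growth; inhibition rescues growth on 5-FOA so higher OD means more RAM inhibition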
MT stabilizer – microtubule stabilizers in HeLa cells, primary screen, imaging, high-content imaging; HeLa tubulin immunostaining HCS, 24 h; share of cells brighter than vehicle mean+2SD; % tubulin-high responders, % at 10 µM; 200,000 compounds, 0.83% hits; AID 2205, 2009;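 active means plate Z-score above 3 for both tubulin-high and condensed-nucleus cell shares, with cell loss under 80%, at 10 µM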;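 further: anti alpha tubulin signal scored within the nucleus-defined area of each cell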
Yeast lifespan up – compounds extending yeast replicative lifespan, primary screen, S. cerevisiae, OD615; S. cerevisiae growth with nicotinamide; deaD strain in restrictive glucose medium; inhibition of the nicotinamide effect, % at 10 µM; 130,000 compounds, 0.68% hits;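 active means inhibition above a set limit, placed 3 SD over the median of all compounds, cut at about 26% in these data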;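 further: 0% = nicotinamide-treated wells and 100% = cells grown without nicotinamide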
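Assay system: DeaD-strain S. cerevisiae. Medium: CSMM-D glucose medium, restrictive. Reagent: nicotinamide, 1.5 mM, co-present with compound. Compound: 10 µM single point, 0.25% DMSO. Schedule: culture preincubation 4 h, compound exposure 48 h, both 30 °C. Detection: absorbance at 615 nm.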
RAM 5-FOA – 5-FOA growth of efflux-deficient control yeast, dose response, counter-screen for RAM network inhibitor project, S. cerevisiae, OD615; shares compounds with RAM network inh; S. cerevisiae efflux-deficient reporter strain, 5-FOA growth OD615, 2 days; max inhibition, %; 1,200 tested, under 10 active; call rule not given here;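 further: plate controls were vehicle for no effect and reference inhibitor for full effect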
An asterisk follows results filed as active; . = no result given.

SMILES	Efa HMGR inh	b-catenin transl	BB579 growth dn	RAM network inh	MT stabilizer	Yeast lifespan up	RAM 5-FOA
Cc1cc(C)nc(N2N=C(CSc3ccc(Cl)cc3)CC2=O)n1	-2	0	.	13*	3	.	1
Cc1ccc(S(=O)(=O)N2CCC(=O)N(C(COCc3cccc(Cl)c3)Cc3ccccc3)CC2)cc1 (stereo not drawn)	-2	.	-38	15*	3	12	4
CCOC(=O)c1ccc(NC(=S)NC(=O)COc2ccccc2)cc1	-2	1	-33	11*	2	5	2
O=C(CSc1nnc(Cc2cccs2)n1Cc1ccco1)Nc1cc(Cl)cc(Cl)c1	0	-5	-54	12*	3	-2	1
O=C(COC(=O)c1ccccc1C(=O)c1ccccc1)Nc1ccc(SC(F)F)cc1	-2	1	-26	13*	5	4	3
CCN(CC)C(=O)Cn1cc(S(=O)(=O)CC(=O)NC2CCCCC2)c2ccccc21	1	-5	.	1	5	.	.
COc1ccc(Cc2nc(C(=O)Nc3ccccc3)cs2)cc1	2	-11	0	1	2	-20	.
CCOCCCNC(=O)c1cc(=O)n(Cc2cccc(C)c2)c2ccccc12	-5	-2	.	12*	12	.	1
CCc1nnc(NS(=O)(=O)c2ccc(NC(=S)NC(=O)/C=C/c3ccccc3)cc2)s1	-6	2	-1	4	2	-1	.
CC1=CC(C)(C)N(C(=O)c2ccccc2)c2ccc(C)cc21	2	-1	-50	2	3	-2	.
COc1ccc(Cc2nc(C(=O)Nc3ccc(F)cc3)cs2)cc1	-3	.	-30	16*	1	-8	3
O=S(=O)(NCc1csc(-c2cccs2)n1)c1cccc(C(F)(F)F)c1	.	2	.	.	.	.	.
COc1ccc(NC(=O)c2sccc2SCc2cccc(C(F)(F)F)c2)cc1	-6	0	-36	16*	3	-12	4
O=[N+]([O-])c1ccc(N/N=C/c2sc(N3CCOCC3)nc2-c2ccccc2)c(S(=O)(=O)Nc2ccc(Cl)cc2)c1	-5	2	.	12*	24	.	6
Cc1ccc(C(=O)NC(=O)CSc2ncccc2C(=O)O)cc1	-1	-1	.	1	7	.	.
CC(C)=CCN1CCN(Cc2nc(C(C)C)cs2)CC1CCO (stereo not drawn)	-1	-2	.	2	5	.	.
O=C(NC1C/C(=N/O)c2cc3c(cc21)OCO3)C(F)(F)F (stereo not drawn)	3	1	.	1	10	.	.
Cc1ccsc1C1C=C(c2cccc(Br)c2)Nc2ncnn21 (stereo not drawn)	-2	7	-39	1	3	-26	.
Cc1ccc(N=Nc2c(=O)[nH]n3c(C)cc(C)nc23)cc1	2	.	7	4	2	-12	.
COc1ccc(C2CC(c3ccccc3)=NN2C(=O)COC(=O)C2(C)CC2(Cl)Cl)cc1 (stereo not drawn)	-4	0	.	2	3	.	.
CCCCn1c(SCC(=O)Nc2ccccc2C(F)(F)F)nc2ccsc2c1=O	-1	1	-11	11*	3	-2	3
CCCNC(=O)NNC(=O)c1ccc(F)cc1	-8	-6	.	2	2	.	.
CCOC(=O)C1=C(O)/C(=C/c2ccc(OCC(=O)O)c(OC)c2)SC1=Nc1ccc(OC)cc1	0	-1	-35	14*	6	5	9
CCOCc1cc(=O)[nH]c(SC)n1	.	0	.	.	.	.	.
COC(=O)c1ccc(C(=O)OC)c(NC(=S)N2CCCC(C)C2)c1 (stereo not drawn)	0	-4	-43	0	4	-2	.
